Results: ChEMBL document CHEMBL4825662 (J Med Chem, 2021)
In brackets after ≈: the same amount, converted by molar mass.

Experiments:
[1] = Efflux ratio of apparent permeability in MDCK-MDR1 cells at 10 uM measured at 60 mins by LC-MS/MS analysis; assay type: ADME, cell-based, Canis lupus familiaris; settings: dog, MDCK-MDR1
[2] = Cytotoxicity against human HepG2 cells by MTT assay; assay type: cell-based
Summary of the method: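 Viability was assessed by MTT after culture with compound at 0.01 nM to 100 μM, run in parallel with plaque reduction assays. Values are the average of at least two testing occasions.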

[3] = Intrinsic clearance in Beagle dog liver microsomes preincubated followed by NADPH addition and measured up to 45 mins by LC-MS/MS analysis; assay type: ADME, Canis lupus familiaris, Microsome
[4] = Half life in human hepatocytes at 3 uM measured up to 60 mins by LC-MS/MS analysis; assay type: ADME, cell-based, Hepatocyte
[5] = Cmax in CD1 mouse at 10 mg/kg, po measured after 0.083 to 24 hrs by UHPLC-TOF method; assay type: ADME, organism-based; set-up: route oral, time 0.083-24 hrs, dose 10 mg/kg; settings: in vivo
[6] = Protein binding in dog plasma assessed as unbound fraction at 5 uM by LC-MS/MS analysis based equilibrium dialysis method; assay type: ADME, cell-free, Canis lupus familiaris
[7] = Half life in Beagle dog hepatocytes at 3 uM assessed per million cells measured up to 60 mins by LC-MS/MS analysis; assay type: ADME, cell-based, Canis lupus familiaris, Hepatocyte
[8] = Protein binding in human plasma assessed as unbound fraction at 5 uM by LC-MS/MS analysis based equilibrium dialysis method; assay type: ADME, cell-free
[9] = Half life in CD1 mouse at 10 mg/kg, po measured after 0.083 to 24 hrs by UHPLC-TOF method; assay type: ADME, organism-based; settings: in vivo, time 0.083-24 hrs
[10] = Half life in Beagle dog at 3 mg/kg, po measured after 0.03 to 24 hrs by UHPLC-TOF method; assay type: ADME, organism-based, Canis lupus familiaris; settings: in vivo, time 0.03-24 hrs
[11] = Half life in Beagle dog at 0.3 mg/kg, iv measured after 0.03 to 24 hrs by UHPLC-TOF method; assay type: ADME, organism-based, Canis lupus familiaris; settings: in vivo, time 0.03-24 hrs
Summary of the method: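 Dogs dosed IV as a suspension of amorphous solid. Serial blood at 2, 5, 15 min and 1, 2, 4, 8, 12, 24 h into heparinized tubes, centrifuged at 4 °C for 10 min at 3000g. Plasma snap-frozen and stored at −20 °C, then analysed by UHPLC-TOF.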

[12] = Clearance in CD1 mouse at 1 mg/kg, iv measured after 0.083 to 24 hrs by UHPLC-TOF method; assay type: ADME, organism-based; settings: in vivo, time 0.083-24 hrs
[13] = Clearance in Beagle dog at 0.3 mg/kg, iv measured after 0.03 to 24 hrs by UHPLC-TOF method; assay type: ADME, organism-based, Canis lupus familiaris; settings: in vivo, time 0.03-24 hrs
[14] = Intrinsic clearance in rat hepatocytes at 3 uM assessed per million cells measured up to 60 mins by LC-MS/MS analysis; assay type: ADME, cell-based, Hepatocyte; settings: read-out: CLH
[15] = Intrinsic clearance in human hepatocytes at 3 uM assessed per million cells measured up to 60 mins by LC-MS/MS analysis; assay type: ADME, cell-based, Hepatocyte; settings: read-out: CLH
Human orthopneumovirus = experiment: Antiviral activity against Respiratory syncytial virus A2 infected in human Huh7 cells by Plaque reduction assay; assay type: functional, organism-based; settings: A2, Huh-7
Summary of the method: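 Huh-7 cells were infected with RSV strain A2 in the presence of compound. Values are the average of at least two testing occasions.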

[16] = Tmax in Beagle dog at 3 mg/kg, […] by UHPLC-TOF method; assay type: ADME, organism-based, Canis lupus familiaris; settings: in vivo, po
[17] = Apparent permeability across apical to basolateral side in MDCK-MDR1 cells at 10 uM measured at 60 mins by LC-MS/MS analysis; assay type: ADME, cell-based, Canis lupus familiaris; settings: dog, MDCK-MDR1
[18] = Half life in CD1 mouse at 1 mg/kg, iv measured after 0.03 to 24 hrs by UHPLC-TOF method; assay type: ADME, organism-based; settings: in vivo, time 0.03-24 hrs
[19] = Intrinsic clearance in human liver microsomes preincubated followed by NADPH addition and measured up to 45 mins by LC-MS/MS analysis; assay type: ADME, Microsome
[20] = Half life in Beagle dog liver microsomes preincubated followed by NADPH addition and measured up to 45 mins by LC-MS/MS analysis
[21] = Oral bioavailability in CD1 mouse at 10 mg/kg measured after 0.03 to 24 hrs by UHPLC-TOF method; assay type: ADME, organism-based; settings: in vivo, time 0.03-24 hrs
Summary of the method: (§1)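 Male CD-1 mice, acclimatized and individually housed, dosed IV and PO as amorphous-solid suspension. Terminal cardiac-puncture blood into heparinized tubes on wet ice, centrifuged at 4 °C within 15 min; plasma snap-frozen at −20 °C. IV arm sampled 2 min–24 h, oral arm 5 min–24 h. Plasma analysed by UHPLC-quadrupole-TOF MS.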

[22] = Half life in human liver microsomes preincubated followed by NADPH addition and measured up to 45 mins by LC-MS/MS analysis; assay type: ADME, Microsome
[23] = Apparent permeability across basolateral side to apical side in MDCK-MDR1 cells at 10 uM measured at 60 mins by LC-MS/MS analysis; assay type: ADME, cell-based, Canis lupus familiaris; settings: dog
[24] = Tmax in CD1 mouse at 10 mg/kg, po measured after 0.083 to 24 hrs by UHPLC-TOF method; assay type: ADME, organism-based; settings: in vivo, time 0.083-24 hrs; summary of the method: as §1
[25] = Thermodynamic solubility in PBS at 1 to 100 uM at pH 7.4 by HPLC-UV method; assay type: physicochemical; settings: dose 1-100 µM, read-out: Therm_solubility
[26] = Cmax in Beagle dog at 3 mg/kg, po measured after 0.03 to 24 hrs by UHPLC-TOF method; assay type: ADME, organism-based, Canis lupus familiaris; set-up: route oral, dose 3 mg/kg, time 0.03-24 hrs; settings: in vivo
[27] = Half life in rat hepatocytes at 3 uM measured up to 60 mins by LC-MS/MS analysis; assay type: ADME, cell-based, Hepatocyte
[28] = Intrinsic clearance in Beagle dog hepatocytes at 3 uM assessed per million cells measured up to 60 mins by LC-MS/MS analysis; assay type: ADME, cell-based, Canis lupus familiaris, Hepatocyte; settings: read-out: CLH
[29] = Oral bioavailability in Beagle dog at 3 mg/kg measured after 0.03 to 24 hrs by UHPLC-TOF method; assay type: ADME, organism-based, Canis lupus familiaris; settings: in vivo, 3 mg/kg, time 0.03-24 hrs
Summary of the method: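 Dogs examined by a veterinary surgeon before each session, fed 2 h post-dose, water ad libitum, dosed as amorphous-solid suspension. Serial blood into heparinized tubes, centrifuged at 4 °C for 10 min at 3000g; plasma snap-frozen at −20 °C. IV sampling 2 min–24 h, oral 15 min–24 h. Plasma analysed by UHPLC-quadrupole-TOF MS.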

[30] = Protein binding in rat plasma assessed as unbound fraction at 5 uM by LC-MS/MS analysis based equilibrium dialysis method; assay type: ADME, cell-free
[31] = Volume of distribution at steady state in CD1 mouse at 1 mg/kg, iv measured after 0.083 to 24 hrs by UHPLC-TOF method; assay type: ADME, organism-based; settings: in vivo, time 0.083-24 hrs, read-out: Vdss; summary of the method: as §1
[32] = Intrinsic clearance in Sprague-Dawley rat liver microsomes preincubated followed by NADPH addition and measured up to 45 mins by LC-MS/MS analysis; assay type: ADME, Microsome
[33] = Volume of distribution at steady state in Sprague-Dawley rat at 1 mg/kg, iv administered […] measured after 0.02 to 24 hrs by tandem liquid chromatography/mass spectrometry; assay type: ADME, organism-based; settings: in vivo, time 0.02-24 hrs, read-out: Vdss
Summary of the method: (§2)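 Male Sprague–Dawley rats (200–250 g), 3 per route. IV bolus at 1 mg/kg, 1 mg/mL in 40:60 dimethylacetamide/saline; oral gavage at 5 or 10 mg/kg, 5 mg/mL in 1% methyl cellulose, 0.1% Tween 80 in water. Serial blood at 0.02–24 h (ten points) into heparin, spun at 4 °C, plasma frozen; acetonitrile protein precipitation, ESI LC-MS/MS with matrix curve and internal standards.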

[34] = Half life in Sprague-Dawley rat at 10 mg/kg, po measured after 0.25 to 24 hrs by UHPLC-TOF method; assay type: ADME, organism-based; settings: in vivo, time 0.25-24 hrs
[35] = Clearance in Sprague-Dawley rat at 1 mg/kg, iv administered […] measured after 0.02 to 24 hrs by tandem liquid chromatography/mass spectrometry; assay type: ADME, organism-based; settings: in vivo, time 0.02-24 hrs
[36] = Tmax in CD1 mouse at 5 mg/kg, po measured after 0.083 to 24 hrs by UHPLC-TOF method; assay type: ADME, organism-based; settings: in vivo, time 0.083-24 hrs; summary of the method: as §1
[37] = Tmax in Sprague-Dawley rat at 10 mg/kg, po measured after 0.02 to 24 hrs by UHPLC-TOF method; assay type: ADME, organism-based; settings: Sprague-Dawley, in vivo, time 0.02-24 hrs, read-out: Tmax
[38] = Cmax in Sprague-Dawley rat at 5 mg/kg, po administered via gavage measured after 0.02 to 24 hrs by tandem liquid chromatography/mass spectrometry; assay type: ADME, organism-based; set-up: route oral, dose 5 mg/kg, time upper 24 hrs, time lower 0.02 hrs; settings: in vivo
Summary of the method: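 Male Sprague–Dawley rats weighing 200–250 g, 3 per route, were used. The i.v. bolus was 1 mg/kg at 1 mg/mL in 40:60 dimethylacetamide/saline. Oral gavage doses were 5 or 10 mg/kg at 5 mg/mL in 1% methyl cellulose with 0.1% Tween 80. Heparinized blood was taken at 0.02–24 h (ten time points). Plasma was analyzed by LC-MS/MS after acetonitrile precipitation.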

[39] = Oral bioavailability in CD1 mouse at 5 mg/kg measured after 0.03 to 24 hrs by UHPLC-TOF method; assay type: ADME, organism-based; settings: in vivo, time 0.03-24 hrs; summary of the method: as §1
[40] = Cmax in Sprague-Dawley rat at 10 mg/kg, po measured after 0.02 to 24 hrs by UHPLC-TOF method; assay type: ADME, organism-based; set-up: route oral, dose 10 mg/kg, time 0.02-24 hrs; settings: in vivo
[41] = Oral bioavailability in Sprague-Dawley rat at 10 mg/kg administered via gavage measured after 0.02 to 24 hrs by tandem liquid chromatography/mass spectrometry; assay type: ADME, organism-based; settings: in vivo, time 0.02-24 hrs; summary of the method: as §2
[42] = Cmax in CD1 mouse at 5 mg/kg, po measured after 0.03 to 24 hrs by UHPLC-TOF method; assay type: ADME, organism-based; set-up: route oral, time upper 24 hrs, time lower 0.03 hrs, dose 5 mg/kg; settings: in vivo

In the case of `NCc1ccc2c(c1)nc(CN1C(=O)C3(CC3)c3ccc(F)cc31)n2C1CCOCC1`, the efflux ratio at 1 h, 10 µM [1] is reported as 94, the CC50 [2] is reported as greater than 25000 nM and the intrinsic clearance [3] is reported as 0.4 µL/min. For the same compound, the half-life at 3 µM [4] was 3.28 h, the Cmax [5] was 450 ng/mL and the fraction unbound at 5 µM [6] was 0.497. The half-life at 3 µM [7] was greater than 16.7 h, the fraction unbound at 5 µM [8] was 0.548 and the half-life [9] was 1.4 h. The half-life [10] was 3.1 h, the half-life [11] was 5.2 h and the clearance [12] was 58 mL/min/kg. It also gave a clearance [13] of 19.2 mL/min/kg, a hepatocyte CLint at 3 µM [14] of 21.2 µL/min/1e6 cells and a hepatocyte CLint at 3 µM [15] of 7.1 µL/min/1e6 cells. For the same compound, the EC50 (Human orthopneumovirus) was 2.4 nM, the Tmax [16] was 0.5 h and the Papp A→B at 1 h, 10 µM [17] was 0.4 ×10⁻⁶ cm/s. The half-life [18] was 1.7 h, the “intrinsic clearance (CLint)” value [19] was 66.4 µL/min and the half-life [20] was 55.8 h. For the same compound, the bioavailability [21] was 39.4%, the half-life [22] was 0.348 h and the Papp B→A at 1 h, 10 µM [23] was 40.6 ×10⁻⁶ cm/s. For the same compound, the Tmax [24] was 1.7 h, the solubility thermodynamic [25] was 1270 µM (≈ 534 µg/mL) and the Cmax [26] was 505 ng/mL. It also gave a half-life at 3 µM [27] of 1.02 h, a hepatocyte CLint at 3 µM [28] of 0.8 µL/min/1e6 cells and an F [29] of 163%. It also gave a fraction unbound at 5 µM [30] of 0.399, a Vd [31] of 5.5 L/kg and a Microsomal intrinsic clearance [32] of 5.2 µL/min.
Compound `NCc1ccc2c(c1)nc(CN1C(=O)C3(CC3)c3cccc(F)c31)n2CCCC(F)(F)F` has an efflux ratio at 1 h, 10 µM [1] of 7.5, a CC50 [2] greater than 25000 nM and an intrinsic clearance [3] of 2 µL/min. It also gave a Vd [33] of 11 L/kg, a half-life [34] of 0.8 h and a clearance [35] of 209 mL/min/kg. The Tmax [36] was 2 h, the clearance [12] was 76 mL/min/kg and the Tmax [37] was 2.1 h. The Cmax [38] was 44.3 ng/mL, the EC50 (Human orthopneumovirus) was 2.3 nM and the Papp A→B at 1 h, 10 µM [17] was 0.4 ×10⁻⁶ cm/s. The bioavailability [39] was 12.9%, the Cmax [40] was 44.3 ng/mL and the half-life [18] was 2.4 h. The “intrinsic clearance (CLint)” value [19] was 2.9 µL/min, the bioavailability [41] was 13.8% and the Papp B→A at 1 h, 10 µM [23] was 2.7 ×10⁻⁶ cm/s. For the same compound, the solubility thermodynamic [25] was 1180 µM (≈ 526 µg/mL), the Cmax [42] was 110 ng/mL and the Vd [31] was 11.3 L/kg. The Microsomal intrinsic clearance [32] was 0.7 µL/min.
